# Assay outcomes as filed in PubChem.
# CHRM5 antagonist: human M5 muscarinic receptor antagonists, primary screen, CHO cells, Fluo-8 calcium fluorescence. CHO-hM5 cells, ACh EC80. inhibition, % at 3 µM. 0.59% of 360,000 active;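 active = inhibition above a per-plate cutoff, the mean of that plate's test compounds plus 3 SD, cut at about 27% in these data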
# CHRM5 agonist: human M5 muscarinic receptor agonists, primary screen, CHO-K1 cells, Fluo-8 calcium fluorescence; activation, % at 3 µM; 0.19% of 360,000 active; AID 624037, 2012; CHO-K1 hM5 cells; 0% DMSO wells, 100% maximal acetylcholine response;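 active = activation above the run's mean over test compounds plus 3 SD, cut at about 23% in these data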;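 also: signal is peak over basal fluorescence ratio across the kinetic read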
# M5 PAM: human M5 muscarinic receptor positive allosteric modulators, primary screen, CHO-K1 cells, Fluo-8 calcium fluorescence. CHO-K1 hM5, ACh EC20 PAM; 0% = ACh EC20, 100% = ACh EC100. activation, % at 3 µM. 0.3% of 360,000 active;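 active = activation above the run cutoff, the mean activation of all test compounds plus 3 SD, cut at about 18% in these data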
#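 Replicates: One well per compound, no replicates | System: Human M5 receptor in CHO-K1 cells | Benchmarks: Low control EC20 acetylcholine (0%), high control EC100 acetylcholine (100%) | Probe or stimulus: Acetylcholine, EC20 level | Times: Fluo-8 loading 80 min at 37 °C plus 30 min room temperature | Signal: Intracellular calcium via Fluo-8 fluorescence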
# CHRM4 antagonist: human M4 muscarinic receptor antagonists, primary screen, CHO cells, Fluo-8 calcium fluorescence; CHO-hM4 cells, ACh EC80; inhibition, % at 3 µM; 0.73% of 360,000 active; AID 624125, 2012;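 active = inhibition above its plate's cutoff, the mean inhibition of sample wells plus 3 SD, cut at about 27% in these data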
# Target sequence (P08173 whole entry, looked up): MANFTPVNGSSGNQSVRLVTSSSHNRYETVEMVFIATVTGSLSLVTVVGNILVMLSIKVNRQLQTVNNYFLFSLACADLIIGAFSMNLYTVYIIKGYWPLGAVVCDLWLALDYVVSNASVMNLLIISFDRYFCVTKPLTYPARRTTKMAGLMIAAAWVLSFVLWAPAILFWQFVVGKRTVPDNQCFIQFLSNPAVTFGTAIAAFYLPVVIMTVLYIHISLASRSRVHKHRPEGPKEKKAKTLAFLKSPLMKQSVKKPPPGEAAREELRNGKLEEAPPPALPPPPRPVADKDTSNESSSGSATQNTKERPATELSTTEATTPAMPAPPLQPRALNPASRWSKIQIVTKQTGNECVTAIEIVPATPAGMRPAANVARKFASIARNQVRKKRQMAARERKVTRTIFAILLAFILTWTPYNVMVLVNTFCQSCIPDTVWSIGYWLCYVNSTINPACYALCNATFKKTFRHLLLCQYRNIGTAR
# M4 PAM: human M4 muscarinic receptor positive allosteric modulators, primary screen, CHO-K1 cells, Fluo-8 calcium fluorescence | 0.4% of 360,000 active | activation, % at 3 µM | AID 624126, 2012 | Muscarinic acetylcholine receptor M4 (Homo sapiens), P08173 | CHO-K1 hM4/Gqi5, ACh EC20; 0% = ACh EC20, 100% = maximal ACh;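 active = activation above its plate's cutoff, the mean activation of sample wells plus 3 SD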
# M4 ag: human M4 muscarinic receptor agonists, primary screen, CHO-K1 cells, Fluo-8 calcium fluorescence. 0.14% of 360,000 active. activation, % at 3 µM. AID 624127, 2012. CHO-K1 hM4/Gqi5; vehicle 0%, full acetylcholine response 100%. Muscarinic acetylcholine receptor M4 (Homo sapiens), P08173;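 active = activation above the run mean over all test wells plus 3 SD, cut at about 32% in these data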;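 also: peak over basal fluorescence ratio per well then scaled between controls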
# Numbers stand for hits; 0 = inactive. Only some compounds are listed: those with a hit (about 1.8% of all), similar ones and a draw of the others.
SMILES,CHRM5 antagonist,CHRM5 agonist,M5 PAM,CHRM4 antagonist,M4 PAM,M4 ag
Cc1c(C(=O)NCc2ccc3c(c2)OCO3)oc2ccc(S(=O)(=O)N3CCCC3)cc12,0,0,0,0,0,0
Cc1ccc(N2CC(C(=O)N3CCC(C(=O)NCCCOC(C)C)CC3)CC2=O)cc1 (stereo not drawn),0,0,0,0,0,0
CCOC(=O)/C=c1/s/c(=C/c2ccc3cc(OC)ccc3c2)c(=O)n1CC(=O)NCc1ccc2c(c1)OCO2,38,39,0,0,0,0
COc1cc(NC(=O)c2c(F)c(F)c(F)c(F)c2F)c(OC)cc1Cl,0,0,0,36,0,0
CN1CCN(C2=Cc3ccc(Cl)cc3Sc3ccc(F)cc32)CC1,0,0,0,0,0,0
O=Cc1c[nH]c2ccc(C(=O)c3ccccc3)cc12,0,0,0,0,0,0
CCOC(=O)N1CCN(C(=O)CCNS(=O)(=O)c2ccc(C)c(C)c2)CC1,0,0,0,0,0,0
Cc1cccc(NC(=O)/C(C#N)=C\c2cn(CC(=O)O)c3ccccc23)c1,27.9,0,0,0,0,0
Cc1cccc(C)c1NC(=O)COC(=O)CCc1c[nH]c2ccccc12,0,0,0,0,0,0
OC[C@H]1O[C@@H](c2nc(-c3ccc(C4OCCO4)cc3)no2)[C@H](O)[C@@H]1O,0,0,0,0,0,0
O=C(Nc1ccc(Oc2ccccc2)cc1)c1ccc2sc([C@H]3C[C@H](O)[C@@H](CO)O3)nc2c1,0,0,0,28,0,0
Cn1c(=O)c(NCCc2ccccc2)c2c3c(cccc31)C(=O)c1ccccc1-2,74,93,0,76,0,151
COc1cc(NC(=O)c2cc3ccccc3cc2O)c(OC)cc1Cl,0,0,0,0,0,0
O=[N+]([O-])c1cc2oc3c(c2c(C=NCc2ccccc2)c1O)CCCC3,0,0,0,35.3,0,0
N#Cc1cc([N+](=O)[O-])ccc1NC(=O)CSc1n[nH]c(=O)[nH]c1=O,0,0,0,0,0,0
O=C1OC(N2C(=O)CC[C@H]2C(=O)Nc2ccc(Br)cc2F)c2ccccc21 (stereo partly drawn),0,0,0,0,0,0
N#CC(C#N)=C1C=CC=CN1/C(=C\c1ccco1)C(=O)c1ccc(Cl)cc1,0,0,0,55.0,0,0
N#CC1=C(N)C(C#N)(C#N)[C@H](c2ccncc2)[C@H]2CN(C(=O)OCc3ccccc3)CC=C12,0,0,0,0,34.8,0
CNC(=O)C[C@@H]1CC[C@@H]2[C@H](COC[C@H](O)CN2S(=O)(=O)c2ccccc2Cl)O1,0,0,0,0,0,0
CCCCNC(=O)N(C)c1nncnc1C(=O)NC,0,0,26,0,0,0
O=C(Nc1oc2ccc(Cl)cc2c(=O)c1-c1ccc(F)cc1)c1ccco1,0,0,0,0,0,0
COc1ccccc1CNC(=O)C1CCC(CNS(=O)(=O)c2ccccc2)CC1 (stereo not drawn),0,0,0,0,0,0
Cc1cc(C)c2c(=O)n(CC(=O)Nc3cccc(Cl)c3C)sc2n1,0,28,0,70,0,67
COc1ccc(C(=O)N(C)c2ccccc2C(=O)NCCc2ccccc2)cc1,0,0,0,0,0,0
Cc1cc(C)nc(/N=C(\N)Nc2ccc(F)c([N+](=O)[O-])c2)n1,0,0,0,0,0,55
SMILES,CHRM5 antagonist,CHRM5 agonist,M5 PAM,CHRM4 antagonist,M4 PAM,M4 ag
Cc1ccc2nc(N(CCCN(C)C)C(=O)COc3ccc(Cl)cc3)sc2c1,0,0,0,0,0,37.9
CCOC(=O)c1ccc(N2CCN(c3ccccc3F)CC2)c(NC(=O)Nc2cccc(OC)c2)c1,45.4,0,0,0,0,0
CN1CCN(C2=Cc3ccccc3Sc3cc(F)ccc32)CC1,27.7,0,0,0,0,0
CSc1ccccc1CNc1nc(NCC2CC2)nc2ccsc12,30.3,0,0,0,0,0
C(=C\c1ccccc1)/CN1CCN(C(c2ccnc3ccccc23)c2nnnn2-c2ccc3c(c2)OCCO3)CC1 (stereo not drawn),0,0,0,0,0,0
CCCNC(=O)C1(C)CCCN(C(=O)c2cccc(C#N)c2)C1 (stereo not drawn),0,0,0,0,0,0
CC(C)CN=Cc1c(O)c([N+](=O)[O-])cc2oc3c(c12)CCCC3,0,0,0,0,0,0
CCOC(=O)C1(C)CCN1C(=O)c1ccccc1C(F)(F)F (stereo not drawn),0,0,0,0,0,0
CCN(c1ccccc1)S(=O)(=O)c1ccc(Cl)nc1,0,0,0,0,0,0
CCn1cc(C(=O)N[C@H](C(=O)O)C(C)C)c(=O)c2cc3c(cc21)OCO3,0,0,0,0,0,0
CCc1nc(NC(=O)Cc2csc(C)n2)sc1C(=O)OC,0,0,0,0,0,0
Cc1ccccc1C(O)c1cccnc1 (stereo not drawn),0,0,0,0,0,0
CCCOC1CCCN(C(=O)c2cc(Cl)c(Cl)cc2C(=O)O)C1 (stereo not drawn),0,25,0,0,0,0
COC(=O)[C@@]1(Sc2ccc(C)cc2)CC(=O)N(c2ccccc2)[C@@H]1c1ccccc1,30.3,0,0,39.9,0,0
Nc1[nH]c(=O)[nH]c(=O)c1N=Cc1ccccc1,0,0,0,0,0,0
CCC1CCCCN1C/C=C/c1ccccc1[N+](=O)[O-] (stereo not drawn),55,0,0,54,0,0
CCCc1cc(C(=O)OC)c2ccccc2n1,0,0,0,0,0,0
Cn1cnc2c(oc3ccccc32)c1=O,0,0,0,0,0,0
CCn1c(C)cc2c(c1=O)C(c1ccc3c(c1)OCO3)C(C#N)=C(N)O2 (stereo not drawn),0,0,0,29.9,0,0
O=C(C(=O)N1CCN(c2ccccc2)CC1)c1cccc(Br)c1,0,0,0,30,0,0
O=C(CNC(=O)c1ccco1)NCC(=O)OCc1cccc(Cl)c1,0,0,0,0,43.6,0
O=C(Nc1c(C(=O)C2CC2)oc2ccccc12)c1ccc(Cl)cc1,0,0,0,0,25.6,0
CN(C)c1nc(OCCOC(=O)c2ccccc2)nc(N(C)C)n1,0,26,0,0,0,0
CN(C)c1ccc(-c2csc(C(O)c3ccc(F)cc3)n2)cc1 (stereo not drawn),0,29.6,0,0,0,59.6
Cc1ccc(NC(=O)C2CCN(c3ncnc4sc(C)c(C)c34)CC2)cc1S(=O)(=O)N(C)C,0,0,0,0,0,0
COc1ccc(NC(=S)NCCN2CCOCC2)c(OC)c1,0,0,0,0,16.1,0
COc1ccc(-c2cc(C(=O)N3CCN(c4ncccn4)CC3)c3ccccc3n2)c(OC)c1,0,0,0,0,0,0
